Data on 48 variants can be found in the RNAGym collection of RNA variant scans (doi:10.1002/anie.201605470).

Sequences and labels used below:
B1: Osa-1-4 twister ribozyme (parent)
chain: CCGCCUAACACUGCCAAUGCCGGUCCCAAGCCCGGAUAAAAGUGGAGGGGGCGG

Variants of B1 are the subject of the data set. Briefly: self-cleavage, relative activity (ratio to wild type); higher = more cleavage; co-transcriptional. Summed up: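 A DNA template for a 54-nucleotide Oryza sativa twister ribozyme was synthesised with 97 % wild-type base and 1 % of each other base at the 48 positions downstream of the cleavage site. It was transcribed in vitro for 2 h at 37 °C, allowing co-transcriptional self-cleavage, then reverse-transcribed with a template-switching oligonucleotide, PCR-amplified and deep-sequenced. Cleavage status was scored from reads with or without upstream sequence. Relative activity is fraction cleaved normalised to wild type.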
As for CCGCCUAACACUGCCAAUGCCGGUCCCAAGCCCGGAUAAGAGUGUAGGGGGCGG, the self-cleavage was 0.07.

As for CCGCCUAACACUGCCAAUGCCGGUCCCAAGCCCGGAUAAGAGUGCAGGGGGCGG, the self-cleavage was determined as 0.07.

As for CCGCCUAACACUGCCAAUGCCGGUCCCAAGCCCGGAUAAGAGUGAAGGGGGCGG, the self-cleavage was found to be 0.09.

Regarding CCGCCUGACACUGCCAAUGCCGGUCCCAAGCCCGGAUAAUAGUGGAGGGGGCGG, the self-cleavage was found to be 0.13.

On to CCGCCUUACACUGCCAAUGCCGGUCCCAAGCCCGGAUAAUAGUGGAGGGGGCGG, for which the self-cleavage came out at 0.08.

CCGCCUCACACUGCCAAUGCCGGUCCCAAGCCCGGAUAAUAGUGGAGGGGGCGG: the self-cleavage stood at 0.04.

CCGCCUAACACUGCCAAUGCCGGACCCAAGCCCGGAUAAGAGUGGAGGGGGCGG: the self-cleavage came to 0.07.

Take CCGCCUAACACUGCCAAUGCCGGGCCCAAGCCCGGAUAAGAGUGGAGGGGGCGG: the self-cleavage came out at 0.02.

CCGCCUAACACUGCCAAUGCCGGCCCCAAGCCCGGAUAAGAGUGGAGGGGGCGG: the self-cleavage is 0.08.

On to CCGCCUAACACCGCCAAUGCCGGUCCCAAGCCCGGAUAAGAGUGGAGGGGGCGG, for which the self-cleavage stood at 0.79.

On to CCGCCUAACACGGCCAAUGCCGGUCCCAAGCCCGGAUAAGAGUGGAGGGGGCGG, for which the self-cleavage is 0.28.

Turning to CCGCCUAACACAGCCAAUGCCGGUCCCAAGCCCGGAUAAGAGUGGAGGGGGCGG, the self-cleavage was 0.75.

CCGCCUAACACUGCCAAUGCCGGUCCCAAGCCCGGAUAAGAGUGGAGGGGGCCG: the self-cleavage was 0.08.

On to CCGCCUAACACUGCCAAUGCCGGUCCCAAGCCCGGAUAAGAGUGGAGGGGGCAG, for which the self-cleavage was determined as 0.2.

On to CCGCCUAACACUGCCAAUGCCGGUCCCAAGCCCGGAUAAGAGUGGAGGGGGCUG, for which the self-cleavage amounted to 0.12.

CCGCCUAACACUGCCAAGGCCGGUCCCAAGCCCGGAUAAGAGUGGAGGGGGCGG: the self-cleavage turned out to be 0.76.

With CCGCCUAACACUGCCAAAGCCGGUCCCAAGCCCGGAUAAGAGUGGAGGGGGCGG, the self-cleavage worked out at 0.88.

CCGCCUAACACUGCCAACGCCGGUCCCAAGCCCGGAUAAGAGUGGAGGGGGCGG: the self-cleavage came out at 0.72.

As for CCGCCUAACACUGCCAAUGCCGGUCCCAAGCCCGCAUAAGAGUGGAGGGGGCGG, the self-cleavage was determined as 0.12.

CCGCCUAACACUGCCAAUGCCGGUCCCAAGCCCGUAUAAGAGUGGAGGGGGCGG: the self-cleavage worked out at 0.69.

On to CCGCCUAACACUGCCAAUGCCGGUCCCAAGCCCGAAUAAGAGUGGAGGGGGCGG, for which the self-cleavage came to 0.71.

For CCGCCUAACACUGCCAAUGCCGGUCCCAAGCCCGGAUAAGAGGGGAGGGGGCGG, the self-cleavage turned out to be 0.19.

For CCGCCUAACACUGCCAAUGCCGGUCCCAAGCCCGGAUAAGAGAGGAGGGGGCGG, the self-cleavage came to 0.21.

Consider CCGCCUAACACUGCCAAUGCCGGUCCCAAGCCCGGAUAAGAGCGGAGGGGGCGG, for which the self-cleavage was determined as 0.14.

In the case of CCGCCUAACACUGCCAAUGCCGGUCCCAAGCCCGGAUAAGAGUGGAGGGGCCGG, the self-cleavage is 0.07.

In the case of CCGCCUAACACUGCCAAUGCCGGUCCCAAGCCCGGAUAAGAGUGGAGGGGUCGG, the self-cleavage came out at 0.12.

In the case of CCGCCUAACACUGCCAAUGCCGGUCCCAAGCCCGGAUAAGAGUGGAGGGGACGG, the self-cleavage was determined as 0.25.

Take CCGCCUAAUACUGCCAAUGCCGGUCCCAAGCCCGGAUAAUAGUGGAGGGGGCGG: the self-cleavage was 0.2.

In the case of CCGCCUAAGACUGCCAAUGCCGGUCCCAAGCCCGGAUAAUAGUGGAGGGGGCGG, the self-cleavage stood at 0.17.

Take CCGCCUAAAACUGCCAAUGCCGGUCCCAAGCCCGGAUAAUAGUGGAGGGGGCGG: the self-cleavage stood at 0.09.

For the variant CCGCCUAACACUGCCAAUGCCGGUCCCAAUCCCGGAUAAGAGUGGAGGGGGCGG, the self-cleavage turned out to be 0.05.

As to CCGCCUAACACUGCCAAUGCCGGUCCCAAGCCCGGAUAAUAGUGGGGGGGGCGG, the self-cleavage came to 0.05.

For the variant CCGCCUAACACUGCCAAUGCCGGUCCCAAGCCCGGAUAAUAGUGGUGGGGGCGG, the self-cleavage amounted to 0.07.

With CCGCCUAACACUGCCAAUGCCGGUCCCAAGCCCGGAUAAUAGUGGCGGGGGCGG, the self-cleavage came out at 0.05.

For CCGCCUAACACUGCCAAUGCCGGUCACAAGCCCGGAUAAUAGUGGAGGGGGCGG, the self-cleavage stood at 0.05.

Turning to CCGCCUAACACUGCCAAUGCCGGUCGCAAGCCCGGAUAAUAGUGGAGGGGGCGG, the self-cleavage came to 0.08.

For the variant CCGCCUAACACUGCCAAUGCCGGUCUCAAGCCCGGAUAAUAGUGGAGGGGGCGG, the self-cleavage came to 0.14.

CCGCCUAACACUGCCAAUGCCGGUUCCAAGCCCGGAUAAUAGUGGAGGGGGCGG: the self-cleavage is 0.13.

With CCGCCUAACACUGCCAAUGCCGGUACCAAGCCCGGAUAAUAGUGGAGGGGGCGG, the self-cleavage turned out to be 0.06.

With CCGCCUAACACUGCCAAUGCCGGUGCCAAGCCCGGAUAAUAGUGGAGGGGGCGG, the self-cleavage amounted to 0.05.

For the variant CCGCCUAACACUGCCAAUGGCGGUCCCAAGCCCGGAUAAUAGUGGAGGGGGCGG, the self-cleavage was 0.07.

With CCGCCUAACACUGCCAAUGACGGUCCCAAGCCCGGAUAAUAGUGGAGGGGGCGG, the self-cleavage was 0.64.

With CCGCCUAACACUGCCAAUGUCGGUCCCAAGCCCGGAUAAUAGUGGAGGGGGCGG, the self-cleavage was 0.81.

As to CCGCCUAACACUGCCAAUGCCGGUCCCAAGCCCGGAUAAUAGUGGAGGGGGCGG, the self-cleavage was found to be 0.85.

For the variant CCGCCUAACACUGCCAAUGCCGGUCCCAAGCCCGGAUAAGAGUGGAGCGGGCGG, the self-cleavage is 0.08.

For CCGCCUAACACUGCCAAUGCCGGUCCCAAGCCCGGAUAAGAGUGGAGUGGGCGG, the self-cleavage stood at 0.06.

On to CCGCCUAACACUGCCAAUGCCGGUCCCAAGCCCGGAUAAGAGUGGAGAGGGCGG, for which the self-cleavage was 0.08.

For the variant CCGCCUAACACUGCCAAUGCCGGUCCCAAGUCCGGAUAAUAGUGGAGGGGGCGG, the self-cleavage amounted to 0.2.
